Measured values published in article PMC9199349 (ACS chemical biology, 2020).
“Also recorded” adds a separate entry of the source. Like-named read-outs stand apart in the source and are kept apart here.

What was measured:
HEK293T and HeLa cells = details: cited from earlier work
MTH1 = details: read-out: IC50 MTH1; dual inhibitor; cited from earlier work
OGG1 = details: read-out: IC50 OGG1, cited from earlier work
human OGG1 = human OGG1 (Homo sapiens, UniProt O15527); type: biochemical; details: for inhibition of excision of 8-OH-Gua by OGG1 / inhibition of excision of FapyAde by OGG1: inhibitor 10 μmol/L, genomic DNA, GC-MS/MS; for inhibition at 10 µM: read-out: inhibition of excision of FapyGua by OGG1
Sequence of human OGG1 (O15527 whole entry): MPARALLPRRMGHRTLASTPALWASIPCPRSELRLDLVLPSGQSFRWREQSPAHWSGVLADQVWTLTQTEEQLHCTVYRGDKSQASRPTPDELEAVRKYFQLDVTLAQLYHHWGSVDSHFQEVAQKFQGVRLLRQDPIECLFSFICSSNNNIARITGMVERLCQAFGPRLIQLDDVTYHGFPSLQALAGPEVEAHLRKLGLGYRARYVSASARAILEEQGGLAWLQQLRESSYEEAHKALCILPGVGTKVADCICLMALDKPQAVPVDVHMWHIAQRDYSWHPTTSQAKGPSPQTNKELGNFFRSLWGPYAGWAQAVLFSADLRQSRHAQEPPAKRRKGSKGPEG
Summary of the method: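 Test compound was dissolved in DMSO and added to the reaction mixture of human OGG1 with genomic DNA carrying multiple oxidatively-induced lesions. It was screened at 10 μmol/L, then tested from 0.05 to 10 μmol/L. Excised 8-OH-Gua, FapyGua and FapyAde were quantified by isotope-dilution GC-MS/MS. Controls were no enzyme, no inhibitor, and DMSO alone. Standard deviations were given; significance was set at p < 0.05.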

HeLa cells = details: LC-MS/MS with isotope-dilution; cited from earlier work
[1] = tested on: other BER enzymes / other DNA glycosylases; details: cited from earlier work
Pseudomonas aeruginosa = details: mice infected with Pseudomonas aeruginosa; cited from earlier work
[2] = highest concentration of 100 μmol/L

Row | Compound | toxicity (HEK293T and HeLa cells; concentrations up to 10 μmol/L) | toxicity (HEK293T and HeLa cells; [2]) | IC50 (MTH1) | IC50 (OGG1; dual inhibitor) | inhibition of excision of 8-OH-Gua by OGG1 (human OGG1) | inhibition of excision of FapyAde by OGG1 (human OGG1) | inhibition at 10 µM (human OGG1) | level of 8-OH-Gua in DNA (HeLa cells) | IC50 (OGG1; fluorogenic assay of 8-OH-Gua excision) | selectivity for OGG1 over other BER enzymes [1] | inflammation and mortality / survival (Pseudomonas aeruginosa)
1 | Cc1cnc(N)nc1OCCNC(=O)c1cccc(-c2ccc(S(=O)(=O)Nc3ccc4c(c3)N(C(=O)C3CC3)CCC4)cc2)c1 [SU0383, N-(2-((2-Amino-5-methylpyrimidin-4-yl)oxy)ethyl)-4’-(N-(1-(cyclopropanecarbonyl)-1,2,3,4-tetrahydroquinolin-7-yl)sulfamoyl)-[1,1’-biphenyl]-3-carboxamide] | little or no toxicity | moderate toxicity | 34 nM | 490 nM | significant inhibition | quite significant | ~30% |  |  |  | 
2 | NC(=O)c1cccc(-c2ccc(S(=O)(=O)Nc3ccc4c(c3)N(C(=O)C3CC3)CCC4)cc2)c1 [SU0268, 4’-(N-(1-(cyclopropanecarbonyl)-1,2,3,4-tetrahydroquinolin-7-yl)sulfamoyl)-[1,1’-biphenyl]-3-carboxamide] | little or no toxicity | moderate toxicity |  |  | strongly inhibited | quite significant | ~60% | increase the level of 8-OH-Gua in DNA | 59 nM | selective for inhibiting OGG1 over other BER enzymes | reduced both inflammation and proinflammatory cytokines, and improved animal survival; also recorded: efficacy in reducing inflammation and mortality
